Experimental data from ChEMBL document CHEMBL2010694, “Indolyl and dihydroindolyl N-glycinamides as potent and in vivo active NPY5 antagonists” (Bioorg Med Chem Lett, 2012).
In brackets after ≈: the same amount, converted by molar mass.

Legend:
[1] = molecular target: T1, Neuropeptide Y receptor type 5 (Homo sapiens, UniProt Q15761); assay: Displacement of [125I]peptide YY from human NPY5 receptor
T1 sequence (Q15761 whole entry): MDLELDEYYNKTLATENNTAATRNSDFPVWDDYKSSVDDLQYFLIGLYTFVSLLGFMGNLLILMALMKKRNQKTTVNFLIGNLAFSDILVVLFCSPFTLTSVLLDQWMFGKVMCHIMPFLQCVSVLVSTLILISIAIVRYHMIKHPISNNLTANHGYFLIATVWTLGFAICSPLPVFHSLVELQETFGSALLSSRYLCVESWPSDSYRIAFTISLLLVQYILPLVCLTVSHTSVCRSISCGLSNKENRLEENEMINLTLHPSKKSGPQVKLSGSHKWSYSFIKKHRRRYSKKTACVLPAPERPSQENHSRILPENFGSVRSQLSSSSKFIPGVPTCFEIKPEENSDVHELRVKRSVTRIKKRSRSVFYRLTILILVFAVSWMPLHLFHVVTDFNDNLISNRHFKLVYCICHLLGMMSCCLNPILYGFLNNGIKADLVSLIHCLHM

Liver microsomes [2] = assay: Intrinsic clearance in human liver microsomes at 1 uM by LC/MS analysis; assay type: ADME, Microsome
Procedure, shortened: (§1)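 Compound incubated with human or rat liver microsomes; reaction quenched with acetonitrile, centrifuged, and remaining drug in supernatant measured by LC/MS to estimate T1/2, from which intrinsic clearance was derived.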

Liver microsomes [3] = assay: Intrinsic clearance in rat liver microsomes at 1 uM by LC/MS analysis; assay type: ADME, Microsome; procedure, shortened: as §1
Brain [4] = assay: Drug uptake in Sprague-Dawley rat brain at 10 mg/kg, po by LC-MS/MS analysis; assay type: ADME, organism-based; parameters: dose 10 mg/kg, route oral; conditions: in vivo, read-out: Drug uptake
Procedure, shortened: (§2)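 Male Sprague-Dawley rats (300–350 g), femoral artery cannulated; single 10 mg/kg oral dose in an appropriate vehicle, N = 3. Blood taken predose, 1, 2 and 4 h; brains then collected and stored at -80 °C. Equal portions of plasma or homogenized brain from the three rats pooled per time point, protein precipitated, quantified by LC/MS/MS.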

Plasma [5] = assay: Plasma concentration in Sprague-Dawley rat at 10 mg/kg, po by LC-MS/MS analysis; assay type: ADME, organism-based; parameters: dose 10 mg/kg, route oral; conditions: in vivo; procedure, shortened: as §2
Plasma [6] = assay: Plasma concentration in Sprague-Dawley rat assessed as 2-(5-chloro-1H-indol-1-yl)-N-(4-((propan-2 ylsulfonamido)methyl)cyclohexyl)acetamide level at 10 mg/kg, po after 1 hr by LC-MS/MS analysis; assay type: ADME, organism-based; parameters: dose 10 mg/kg, route oral; conditions: in vivo; procedure, shortened: as §2
Brain [7] = assay: Drug uptake in Sprague-Dawley rat brain assessed as 2-(5-chloro-1H-indol-1-yl)-N-(4-((propan-2-ylsulfonamido)methyl)cyclohexyl)acetamide level at 10 mg/kg, po after 1 hr by LC-MS/MS analysis; assay type: ADME, organism-based; parameters: dose 10 mg/kg, route oral; conditions: in vivo, read-out: Drug uptake; procedure, shortened: as §2
[8] = Solubility of the compound at pH 7.4; assay type: physicochemical; conditions: buffer
[9] = Lipophilicity, log D of the compound at pH 7.4; assay type: physicochemical; conditions: buffer
[10] = Protein binding in human; assay type: ADME, organism-based; conditions: plasma, read-out: PB (converted)
Cytochrome P450 3A4 = Cytochrome P450 3A4 (Homo sapiens, UniProt P08684); assay: Inhibition of CYP3A4; assay type: ADME
Sequence of Cytochrome P450 3A4 (P08684 whole entry): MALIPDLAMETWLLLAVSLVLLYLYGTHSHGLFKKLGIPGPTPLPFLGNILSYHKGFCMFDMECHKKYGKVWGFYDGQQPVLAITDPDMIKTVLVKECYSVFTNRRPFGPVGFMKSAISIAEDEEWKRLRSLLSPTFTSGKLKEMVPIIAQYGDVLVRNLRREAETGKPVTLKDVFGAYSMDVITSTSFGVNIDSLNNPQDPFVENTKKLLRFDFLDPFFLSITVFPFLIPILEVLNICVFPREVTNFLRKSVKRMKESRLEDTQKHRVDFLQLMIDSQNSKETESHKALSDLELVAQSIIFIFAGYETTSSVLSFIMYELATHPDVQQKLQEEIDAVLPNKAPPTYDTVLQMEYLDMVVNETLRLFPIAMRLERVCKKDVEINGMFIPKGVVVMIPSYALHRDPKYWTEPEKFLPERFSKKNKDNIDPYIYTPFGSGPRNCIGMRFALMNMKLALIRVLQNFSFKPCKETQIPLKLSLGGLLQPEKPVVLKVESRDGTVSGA

Cytochrome P450 2C8 = molecular target: T2, Cytochrome P450 2C8 (Homo sapiens, UniProt P10632); assay: Inhibition of CYP2C8; assay type: ADME
T2 sequence (P10632 whole entry): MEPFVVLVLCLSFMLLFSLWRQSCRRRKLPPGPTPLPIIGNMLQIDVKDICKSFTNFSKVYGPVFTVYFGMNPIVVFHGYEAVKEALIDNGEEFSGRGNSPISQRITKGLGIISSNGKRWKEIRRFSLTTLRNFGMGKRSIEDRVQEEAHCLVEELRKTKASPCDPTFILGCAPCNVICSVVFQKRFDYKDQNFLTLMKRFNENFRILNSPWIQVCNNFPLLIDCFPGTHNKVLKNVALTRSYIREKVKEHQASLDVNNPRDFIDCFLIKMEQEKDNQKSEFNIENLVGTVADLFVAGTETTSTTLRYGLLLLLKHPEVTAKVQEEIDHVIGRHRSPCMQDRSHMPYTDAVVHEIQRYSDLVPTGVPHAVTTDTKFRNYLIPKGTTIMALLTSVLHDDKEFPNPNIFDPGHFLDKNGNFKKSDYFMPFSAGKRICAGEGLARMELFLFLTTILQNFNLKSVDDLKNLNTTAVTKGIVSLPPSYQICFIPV

Cytochrome P450 1A2 = molecular target: T3, Cytochrome P450 1A2 (Homo sapiens, UniProt P05177); assay: Inhibition of CYP1A2; assay type: ADME
T3 sequence (P05177 whole entry): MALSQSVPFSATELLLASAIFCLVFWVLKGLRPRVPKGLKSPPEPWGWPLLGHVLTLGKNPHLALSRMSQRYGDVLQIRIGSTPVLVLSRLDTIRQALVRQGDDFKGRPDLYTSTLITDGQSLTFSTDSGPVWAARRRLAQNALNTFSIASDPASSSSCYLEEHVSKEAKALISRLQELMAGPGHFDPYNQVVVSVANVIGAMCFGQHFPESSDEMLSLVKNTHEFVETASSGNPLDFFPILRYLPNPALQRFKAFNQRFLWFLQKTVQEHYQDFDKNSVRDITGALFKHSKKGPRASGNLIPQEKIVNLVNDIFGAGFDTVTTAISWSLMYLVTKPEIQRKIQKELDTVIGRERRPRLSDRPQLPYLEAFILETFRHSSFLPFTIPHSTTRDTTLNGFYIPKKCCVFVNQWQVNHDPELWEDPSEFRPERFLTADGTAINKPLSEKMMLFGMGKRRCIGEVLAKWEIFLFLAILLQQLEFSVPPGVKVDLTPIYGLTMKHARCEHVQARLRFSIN

Cytochrome P450 2C19 = Cytochrome P450 2C19 (Homo sapiens, UniProt P33261); assay: Inhibition of CYP2C19; assay type: ADME
Sequence of Cytochrome P450 2C19 (P33261 whole entry): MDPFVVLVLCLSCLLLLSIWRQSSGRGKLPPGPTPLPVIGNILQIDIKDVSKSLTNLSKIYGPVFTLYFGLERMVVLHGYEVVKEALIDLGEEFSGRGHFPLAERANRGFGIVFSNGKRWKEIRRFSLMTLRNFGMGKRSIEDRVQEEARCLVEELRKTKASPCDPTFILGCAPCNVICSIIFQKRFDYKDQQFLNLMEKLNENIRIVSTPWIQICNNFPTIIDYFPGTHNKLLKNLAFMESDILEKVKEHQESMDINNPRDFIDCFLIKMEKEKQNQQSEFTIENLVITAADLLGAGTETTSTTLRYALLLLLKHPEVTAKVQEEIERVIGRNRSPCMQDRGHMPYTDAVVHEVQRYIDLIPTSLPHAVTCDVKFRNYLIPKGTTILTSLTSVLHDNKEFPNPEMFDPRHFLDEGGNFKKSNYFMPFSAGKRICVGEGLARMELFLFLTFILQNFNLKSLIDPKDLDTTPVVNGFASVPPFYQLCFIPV

Cytochrome P450 2D6 = Cytochrome P450 2D6 (Homo sapiens, UniProt P10635); assay: Inhibition of CYP2D6; assay type: ADME
Sequence of Cytochrome P450 2D6 (P10635 whole entry): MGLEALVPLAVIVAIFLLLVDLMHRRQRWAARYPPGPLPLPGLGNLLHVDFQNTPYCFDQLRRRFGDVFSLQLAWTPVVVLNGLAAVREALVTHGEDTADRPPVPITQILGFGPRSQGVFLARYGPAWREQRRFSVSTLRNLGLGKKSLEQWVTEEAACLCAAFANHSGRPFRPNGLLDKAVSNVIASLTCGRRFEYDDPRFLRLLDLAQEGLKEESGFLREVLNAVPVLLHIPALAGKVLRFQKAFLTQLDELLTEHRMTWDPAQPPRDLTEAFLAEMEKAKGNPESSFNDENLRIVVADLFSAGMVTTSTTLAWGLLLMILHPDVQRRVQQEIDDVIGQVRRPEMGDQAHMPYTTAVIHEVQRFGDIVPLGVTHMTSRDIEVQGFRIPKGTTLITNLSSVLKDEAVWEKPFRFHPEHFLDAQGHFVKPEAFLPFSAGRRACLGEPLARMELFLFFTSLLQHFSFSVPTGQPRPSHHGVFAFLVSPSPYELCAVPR

[11] = Absolute oral bioavailability in Sprague-Dawley rat at 2 mg/kg after 24 hrs wash out period by HPLC analysis; assay type: ADME, organism-based; conditions: in vivo
Procedure, shortened: (§3)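 Male Sprague-Dawley rats (200–250 g), jugular and carotid artery cannulated; compound dissolved in 20% beta cyclodextrin, pH adjusted with methane sulfonic acid. Serial blood sampled at 12 time points over 24 h post dose by automated sampler; plasma from centrifugation analysed by HPLC; PK parameters by non-compartmental analysis of plasma concentration–time profile.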

[12] = Clearance in Sprague-Dawley rat blood at 2 mg/kg, po and 1 mg/kg, iv after 24 hrs wash out period by HPLC analysis; assay type: ADME, organism-based; conditions: whole blood; procedure, shortened: as §3
[13] = Clearance in Sprague-Dawley rat plasma at 2 mg/kg, po and 1 mg/kg, iv after 24 hrs wash out period by HPLC analysis; assay type: ADME, organism-based; procedure, shortened: as §3
[14] = Half life in Sprague-Dawley rat plasma at 2 mg/kg, po and 1 mg/kg, iv after 24 hrs wash out period by HPLC analysis; assay type: ADME, organism-based; procedure, shortened: as §3
[15] = Tmax in Sprague-Dawley rat plasma at 2 mg/kg, po and 1 mg/kg, iv after 24 hrs wash out period by HPLC analysis; assay type: ADME, organism-based; procedure, shortened: as §3
[16] = Cmax in Sprague-Dawley rat plasma at 2 mg/kg, po and 1 mg/kg, iv after 24 hrs wash out period by HPLC analysis; assay type: ADME, organism-based; procedure, shortened: as §3
[17] = Volume of distribution at steady state in Sprague-Dawley rat plasma at 2 mg/kg, po and 1 mg/kg, iv after 24 hrs wash out period by HPLC analysis; assay type: ADME, organism-based; conditions: read-out: Vdss; procedure, shortened: as §3
Rattus norvegicus = assay: Antiobesity activity in po dosed cPP-induced feeding Sprague-Dawley rat model assessed as reduction in food intake measured 1 hr post cpp challenge; assay type: functional
Procedure, shortened: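 Rats pretreated orally at 0.1, 1 or 10 mg/kg (vehicle 20% cyclodextrin) 1 h before intracerebroventricular infusion of Y5-selective peptide agonist cPP, 0.6 nmol in normal saline; food intake recorded, n = 7–14 per group.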

[18] = Drug uptake in cPP-induced feeding Sprague-Dawley rat model brain at 0.1 mg/kg, po after 1 hr; assay type: ADME, organism-based; parameters: dose 0.1 mg/kg, route oral; conditions: read-out: Drug uptake
Procedure, shortened: (§4)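 Satellite animals from the cPP feeding study dosed orally at 0.1, 1 or 10 mg/kg; plasma (ng/mL) and brain (ng/g) levels measured 1 h after dosing.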

[19] = Drug uptake in cPP-induced feeding Sprague-Dawley rat model brain at 1 mg/kg, po after 1 hr; assay type: ADME, organism-based; parameters: dose 1 mg/kg, route oral; conditions: read-out: Drug uptake; procedure, shortened: as §4
[20] = Drug uptake in cPP-induced feeding Sprague-Dawley rat model brain at 10 mg/kg, po after 1 hr; assay type: ADME, organism-based; parameters: dose 10 mg/kg, route oral; conditions: read-out: Drug uptake; procedure, shortened: as §4
[21] = Plasma concentration in cPP-induced feeding Sprague-Dawley rat model at 0.1 mg/kg, po after 1 hr; assay type: ADME, organism-based; parameters: dose 0.1 mg/kg, route oral; procedure, shortened: as §4
[22] = Plasma concentration in cPP-induced feeding Sprague-Dawley rat model at 1 mg/kg, po after 1 hr; assay type: ADME, organism-based; parameters: dose 1 mg/kg, route oral; procedure, shortened: as §4
[23] = Plasma concentration in cPP-induced feeding Sprague-Dawley rat model at 10 mg/kg, po after 1 hr; assay type: ADME, organism-based; parameters: dose 10 mg/kg, route oral; procedure, shortened: as §4

## CC(C)S(=O)(=O)NC[C@H]1CC[C@H](NC(=O)Cn2ccc3cc(Cl)ccc32)CC1
[1]
  Ki: 0.3 nM
Liver microsomes [2]
  CLH: 1.9 L/min
Liver microsomes [3]
  CLH: 11 mL/min
Brain [4]
  concentration: 54 nM
Plasma [5]
  concentration: 751 nM
Plasma [6]
  concentration: 8010 nM
Brain [7]
  concentration: 641 nM
[8]
  solubility: 160 µM (≈ 68.2 µg/mL)
[9]
  logD: 1.2
[10]
  fraction unbound: 0.004
Cytochrome P450 3A4
  inhibition (INH): Not Active
Cytochrome P450 2C8
  inhibition (INH): Not Active
Cytochrome P450 1A2
  inhibition (INH): Not Active
Cytochrome P450 2C19
  inhibition (INH): Not Active
Cytochrome P450 2D6
  inhibition (INH): Not Active
[11]
  bioavailability: 79%
[12]
  clearance: 15 mL/min/kg
[13]
  clearance: 10 mL/min/kg
[14]
  half-life: 7.2 h
[15]
  Tmax: 2 h
[16]
  Cmax: 480 ng/mL
[17]
  Vd: 2.8 L/kg
Rattus norvegicus
  Activity: Dose-dependent effect
Rattus norvegicus; read-out: MED
  minimal effective dose: 0.1 mg/kg
[18]
  concentration at 1 h: 6 ng/g
[19]
  concentration at 1 h: 38 ng/g
[20]
  concentration at 1 h: 132 ng/g
[21]
  concentration at 1 h: 84 ng/mL
[22]
  concentration at 1 h: 613 ng/mL
[23]
  concentration at 1 h: 1260 ng/mL
